Assay results reported in ChEMBL document CHEMBL4261600 (Eur J Med Chem, 2018).

Experiments:
[1] = target: Membrane-associated tyrosine- and threonine-specific cdc2-inhibitory kinase (Homo sapiens) (UniProt Q99640); assay: Binding affinity to wild-type human partial length PKMYT1 (A88 to G366 residues) expressed in bacterial expression system assessed as remaining unbound target protein level at 1000 nM by Kinomescan method relative to control
[2] = MRT (0 to infinity) in Sprague-Dawley rat at 3 mg/kg, iv by LC-MS/MS analysis; type: ADME, organism-based; conditions: in vivo
[3] = target: Bone morphogenetic protein receptor type-1A (Homo sapiens) (UniProt P36894); assay: Binding affinity to wild-type human partial length BMPR1A (Q214 to I532 residues) expressed in bacterial expression system assessed as remaining unbound target protein level at 1000 nM by Kinomescan method relative to control
Method in brief: (§1)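 Profiled in a KINOMEscan binding panel with the inhibitor at a single concentration of 1 μM. Binding to each kinase was read out as percent of control, relative to a DMSO control. Strong binders were defined as those with a percent control value below 1.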

[4] = target: Myosin-IIIb (Homo sapiens) (UniProt Q8WXR4); assay: Binding affinity to wild-type human partial length MYO3B (M1 to D357 residues) expressed in bacterial expression system assessed as remaining unbound target protein level at 1000 nM by Kinomescan method relative to control
Sequence of Myosin-IIIb (Homo sapiens) (Q8WXR4 whole entry, the tested form may be a part, canonical isoform): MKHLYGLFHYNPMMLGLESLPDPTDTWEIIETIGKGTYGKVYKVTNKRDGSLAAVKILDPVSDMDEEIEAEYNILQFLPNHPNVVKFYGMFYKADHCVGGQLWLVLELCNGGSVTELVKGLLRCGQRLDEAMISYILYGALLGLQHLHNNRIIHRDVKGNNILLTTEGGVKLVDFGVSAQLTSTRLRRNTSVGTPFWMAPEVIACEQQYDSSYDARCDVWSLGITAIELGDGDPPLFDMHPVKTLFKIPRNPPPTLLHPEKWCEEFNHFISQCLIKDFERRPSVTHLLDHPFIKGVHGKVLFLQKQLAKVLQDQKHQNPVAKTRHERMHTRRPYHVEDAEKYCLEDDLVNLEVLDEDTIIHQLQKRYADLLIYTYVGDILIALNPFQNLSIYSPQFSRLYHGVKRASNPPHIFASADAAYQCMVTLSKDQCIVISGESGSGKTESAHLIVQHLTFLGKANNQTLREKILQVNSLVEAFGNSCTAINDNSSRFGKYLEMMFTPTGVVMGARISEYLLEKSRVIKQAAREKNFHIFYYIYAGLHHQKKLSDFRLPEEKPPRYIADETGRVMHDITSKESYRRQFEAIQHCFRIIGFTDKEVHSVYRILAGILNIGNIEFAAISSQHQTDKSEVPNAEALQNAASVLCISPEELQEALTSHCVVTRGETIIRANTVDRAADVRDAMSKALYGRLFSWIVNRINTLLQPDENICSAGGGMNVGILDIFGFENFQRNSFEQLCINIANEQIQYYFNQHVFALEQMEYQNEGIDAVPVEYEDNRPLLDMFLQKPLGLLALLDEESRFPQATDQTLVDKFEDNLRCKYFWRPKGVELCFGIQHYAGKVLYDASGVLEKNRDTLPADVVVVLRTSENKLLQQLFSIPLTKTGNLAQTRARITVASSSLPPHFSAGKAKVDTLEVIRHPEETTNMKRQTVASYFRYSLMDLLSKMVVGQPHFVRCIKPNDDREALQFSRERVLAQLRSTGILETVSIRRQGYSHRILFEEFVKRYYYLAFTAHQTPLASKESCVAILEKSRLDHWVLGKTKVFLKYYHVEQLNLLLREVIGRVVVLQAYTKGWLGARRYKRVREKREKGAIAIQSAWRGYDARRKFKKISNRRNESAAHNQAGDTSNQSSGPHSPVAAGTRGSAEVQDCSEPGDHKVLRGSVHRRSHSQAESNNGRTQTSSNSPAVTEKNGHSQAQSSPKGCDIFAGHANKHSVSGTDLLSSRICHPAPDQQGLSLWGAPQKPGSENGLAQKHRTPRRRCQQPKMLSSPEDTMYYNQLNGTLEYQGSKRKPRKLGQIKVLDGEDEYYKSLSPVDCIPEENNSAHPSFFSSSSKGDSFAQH

[5] = target: Casein kinase I isoform gamma-3 (Homo sapiens) (UniProt Q9Y6M4); assay: Binding affinity to wild-type human full length CSNK1G3 (M1 to K447 residues) expressed in bacterial expression system assessed as remaining unbound target protein level at 1000 nM by Kinomescan method relative to control
Method in brief: (§2)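 Single-point competition binding screen across a panel of 468 kinases and mutants, with the inhibitor at 1 μM. Binding is read out as percent of a DMSO control, and targets below 1 percent control were classed as strong binders.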

[6] = target: Cyclin-Y/Cyclin-dependent kinase 16 (Homo sapiens, UniProt Q00536); assay: Inhibition of recombinant GST-tagged inactive state of human CDK16 (108 to end residues)/cyclin Y (2 to end residues); type: protein-complex assay
Sequence of Cyclin-Y/Cyclin-dependent kinase 16 (Q00536 whole entry, the tested form may be a part): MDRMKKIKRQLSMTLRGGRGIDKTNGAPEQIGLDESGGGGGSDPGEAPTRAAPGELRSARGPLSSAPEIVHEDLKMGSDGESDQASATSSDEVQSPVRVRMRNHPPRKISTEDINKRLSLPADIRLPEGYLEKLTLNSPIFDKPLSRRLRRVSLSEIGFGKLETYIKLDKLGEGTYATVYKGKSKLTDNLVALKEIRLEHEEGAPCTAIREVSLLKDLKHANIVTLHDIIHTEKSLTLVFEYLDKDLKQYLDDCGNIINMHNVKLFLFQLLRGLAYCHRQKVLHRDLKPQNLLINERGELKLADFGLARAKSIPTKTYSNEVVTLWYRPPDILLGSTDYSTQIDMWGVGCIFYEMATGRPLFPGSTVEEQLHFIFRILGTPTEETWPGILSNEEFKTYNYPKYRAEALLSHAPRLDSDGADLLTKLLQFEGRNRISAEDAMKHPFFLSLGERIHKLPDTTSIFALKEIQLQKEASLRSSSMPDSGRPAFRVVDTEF
Sequence of Cyclin-Y/Cyclin-dependent kinase 16 (Q8ND76 whole entry, further chain, the tested form may be a part): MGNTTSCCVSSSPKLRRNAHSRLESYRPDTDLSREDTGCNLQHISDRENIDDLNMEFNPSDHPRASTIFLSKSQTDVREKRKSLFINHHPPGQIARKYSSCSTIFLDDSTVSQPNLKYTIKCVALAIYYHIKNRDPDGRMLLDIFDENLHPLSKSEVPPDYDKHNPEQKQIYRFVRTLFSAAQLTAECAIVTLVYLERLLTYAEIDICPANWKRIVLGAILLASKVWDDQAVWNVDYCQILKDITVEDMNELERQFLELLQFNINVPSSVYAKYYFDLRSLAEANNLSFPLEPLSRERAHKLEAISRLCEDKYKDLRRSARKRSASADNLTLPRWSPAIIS

[7] = target: cGMP-dependent protein kinase 1 (Homo sapiens) (UniProt Q13976); assay: Binding affinity to wild-type human partial length PRKG1 (L339 to F686 residues) expressed in bacterial expression system assessed as remaining unbound target protein level at 1000 nM by Kinomescan method relative to control
[8] = target: Receptor-type tyrosine-protein kinase FLT3 (Homo sapiens) (UniProt P36888); assay: Binding affinity to wild-type human partial length FLT3 (V592 to Y969 residues) expressed in bacterial expression system assessed as remaining unbound target protein level at 1000 nM by Kinomescan method relative to control
[9] = target: SRSF protein kinase 1 (Homo sapiens) (UniProt Q96SB4); assay: Binding affinity to wild-type human full length SRPK1 (M1 to S655 residues) expressed in bacterial expression system assessed as remaining unbound target protein level at 1000 nM by Kinomescan method relative to control
Method in brief: (§3)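 KINOMEscan competition binding profile across a panel of 468 kinases and mutants, with the inhibitor tested at a single concentration of 1 μM. Binding is reported as percent of control, meaning signal relative to a DMSO control.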

[10] = target: Serine/threonine-protein kinase LATS2 (Homo sapiens) (UniProt Q9NRM7); assay: Binding affinity to wild-type human partial length LATS2 (Q641 to V1088 residues) expressed in mammalian expression system assessed as remaining unbound target protein level at 1000 nM by Kinomescan method relative to control
Sequence of Serine/threonine-protein kinase LATS2 (Homo sapiens) (Q9NRM7 whole entry, the tested form may be a part): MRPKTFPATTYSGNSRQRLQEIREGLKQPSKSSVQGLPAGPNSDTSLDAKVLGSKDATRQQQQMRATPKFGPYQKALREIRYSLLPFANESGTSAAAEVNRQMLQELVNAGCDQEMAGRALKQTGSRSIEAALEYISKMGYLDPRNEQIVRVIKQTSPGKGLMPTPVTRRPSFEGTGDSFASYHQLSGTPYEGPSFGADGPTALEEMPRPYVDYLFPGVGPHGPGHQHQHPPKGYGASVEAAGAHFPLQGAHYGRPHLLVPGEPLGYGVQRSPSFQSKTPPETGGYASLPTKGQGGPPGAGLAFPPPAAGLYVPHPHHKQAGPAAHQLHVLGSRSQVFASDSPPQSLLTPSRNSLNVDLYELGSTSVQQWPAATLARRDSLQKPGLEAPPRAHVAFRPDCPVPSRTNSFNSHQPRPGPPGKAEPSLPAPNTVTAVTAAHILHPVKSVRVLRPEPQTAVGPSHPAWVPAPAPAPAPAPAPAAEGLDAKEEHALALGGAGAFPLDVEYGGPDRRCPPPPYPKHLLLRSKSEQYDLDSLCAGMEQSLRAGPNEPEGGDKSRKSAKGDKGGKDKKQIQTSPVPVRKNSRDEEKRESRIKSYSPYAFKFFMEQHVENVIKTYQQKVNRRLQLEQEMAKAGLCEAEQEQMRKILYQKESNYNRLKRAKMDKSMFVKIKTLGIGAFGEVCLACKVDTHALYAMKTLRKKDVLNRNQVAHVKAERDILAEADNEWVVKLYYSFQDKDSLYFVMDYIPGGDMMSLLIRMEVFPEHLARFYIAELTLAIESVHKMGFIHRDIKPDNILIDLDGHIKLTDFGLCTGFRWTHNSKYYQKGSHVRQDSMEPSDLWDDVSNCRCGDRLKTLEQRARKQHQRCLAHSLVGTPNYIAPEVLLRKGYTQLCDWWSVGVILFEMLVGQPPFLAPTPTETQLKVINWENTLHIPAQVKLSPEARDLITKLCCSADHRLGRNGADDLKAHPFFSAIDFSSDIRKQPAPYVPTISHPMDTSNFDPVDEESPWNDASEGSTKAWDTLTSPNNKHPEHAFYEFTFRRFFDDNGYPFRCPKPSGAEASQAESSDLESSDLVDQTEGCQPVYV

[11] = target: Serine/threonine-protein kinase DCLK2 (Homo sapiens) (UniProt Q8N568); assay: Binding affinity to wild-type human partial length DCAMKL2 (K273 to V664 residues) expressed in bacterial expression system assessed as remaining unbound target protein level at 1000 nM by Kinomescan method relative to control
[12] = target: Cyclin-dependent kinase 14 (Homo sapiens) (UniProt O94921); assay: Binding affinity to wild-type human full length PFTK1 (M1 to H451 residues) expressed in bacterial expression system assessed as remaining unbound target protein level at 1000 nM by Kinomescan method relative to control; method in brief: as §3
Sequence of Cyclin-dependent kinase 14 (Homo sapiens) (O94921 whole entry, the tested form may be a part, canonical isoform): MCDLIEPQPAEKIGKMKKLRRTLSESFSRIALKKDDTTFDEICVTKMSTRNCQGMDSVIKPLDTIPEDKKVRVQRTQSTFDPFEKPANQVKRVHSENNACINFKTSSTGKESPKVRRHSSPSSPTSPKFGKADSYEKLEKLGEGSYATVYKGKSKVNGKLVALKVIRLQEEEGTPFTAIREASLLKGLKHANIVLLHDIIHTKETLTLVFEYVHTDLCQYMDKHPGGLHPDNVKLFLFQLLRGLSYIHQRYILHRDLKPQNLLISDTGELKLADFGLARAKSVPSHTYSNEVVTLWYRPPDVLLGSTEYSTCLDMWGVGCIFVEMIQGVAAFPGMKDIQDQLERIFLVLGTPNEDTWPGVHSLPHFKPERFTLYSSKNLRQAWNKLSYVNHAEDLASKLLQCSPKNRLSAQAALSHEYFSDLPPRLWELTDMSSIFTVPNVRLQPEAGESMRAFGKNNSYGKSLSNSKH

[13] = system: Phosphatidylinositol 4,5-bisphosphate 3-kinase catalytic subunit alpha isoform (Homo sapiens), P42336 [Q546K]; assay: Binding affinity to human partial length PIK3CA Q546K mutant (R108 to N1068 residues) expressed in mammalian expression system assessed as remaining unbound target protein level at 1000 nM by Kinomescan method relative to control
Method in brief: (§4)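 KINOMEscan competition-binding profiling across the panel of 468 kinases and mutants, with inhibitor tested at 1 μM. Binding is expressed as percent of control, with DMSO as the reference control.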

[14] = target: Receptor-interacting serine/threonine-protein kinase 1 (Homo sapiens) (UniProt Q13546); assay: Binding affinity to wild-type human partial length RIPK1 (M1 to K305 residues) expressed in bacterial expression system assessed as remaining unbound target protein level at 1000 nM by Kinomescan method relative to control
[15] = target: Serine/threonine-protein kinase NLK (Homo sapiens) (UniProt Q9UBE8); assay: Binding affinity to wild-type human full length NLK (M13 to E527 residues) expressed in bacterial expression system assessed as remaining unbound target protein level at 1000 nM by Kinomescan method relative to control; method in brief: as §2
[16] = system: Mitogen-activated protein kinase kinase kinase 12 (DLK); assay: Binding affinity to wild-type human full length DLK (M1 to P859 residues) expressed in mammalian expression system assessed as remaining unbound target protein level at 1000 nM by Kinomescan method relative to control
[17] = target: Serine/threonine-protein kinase WNK4 (Homo sapiens) (UniProt Q96J92); assay: Binding affinity to wild-type human partial length WNK4 (A31 to D461 residues) expressed in mammalian expression system assessed as remaining unbound target protein level at 1000 nM by Kinomescan method relative to control
[18] = target: TRAF2 and NCK-interacting protein kinase (Homo sapiens) (UniProt Q9UKE5); assay: Binding affinity to wild-type human partial length TNIK (D4 to K311 residues) expressed in bacterial expression system assessed as remaining unbound target protein level at 1000 nM by Kinomescan method relative to control
[19] = target: Eukaryotic translation initiation factor 2-alpha kinase 1 (Homo sapiens) (UniProt Q9BQI3); assay: Binding affinity to wild-type human partial length EIF2AK1 (Q147 to E603 residues) expressed in mammalian expression system assessed as remaining unbound target protein level at 1000 nM by Kinomescan method relative to control
[20] = system: Tyrosine-protein kinase ABL1 (Homo sapiens), P00519 [H396P]; assay: Binding affinity to human non-phosphorylated ABL1 H396P mutant (S229 to K512 residues) expressed in mammalian expression system assessed as remaining unbound target protein level at 1000 nM by Kinomescan method relative to control; method in brief: as §4
[21] = target: Bone morphogenetic protein receptor type-2 (Homo sapiens) (UniProt Q13873); assay: Binding affinity to wild-type human partial length BMPR2 (R179 to Q526 residues) expressed in mammalian expression system assessed as remaining unbound target protein level at 1000 nM by Kinomescan method relative to control; method in brief: as §1
Sequence of Bone morphogenetic protein receptor type-2 (Homo sapiens) (Q13873 whole entry, the tested form may be a part): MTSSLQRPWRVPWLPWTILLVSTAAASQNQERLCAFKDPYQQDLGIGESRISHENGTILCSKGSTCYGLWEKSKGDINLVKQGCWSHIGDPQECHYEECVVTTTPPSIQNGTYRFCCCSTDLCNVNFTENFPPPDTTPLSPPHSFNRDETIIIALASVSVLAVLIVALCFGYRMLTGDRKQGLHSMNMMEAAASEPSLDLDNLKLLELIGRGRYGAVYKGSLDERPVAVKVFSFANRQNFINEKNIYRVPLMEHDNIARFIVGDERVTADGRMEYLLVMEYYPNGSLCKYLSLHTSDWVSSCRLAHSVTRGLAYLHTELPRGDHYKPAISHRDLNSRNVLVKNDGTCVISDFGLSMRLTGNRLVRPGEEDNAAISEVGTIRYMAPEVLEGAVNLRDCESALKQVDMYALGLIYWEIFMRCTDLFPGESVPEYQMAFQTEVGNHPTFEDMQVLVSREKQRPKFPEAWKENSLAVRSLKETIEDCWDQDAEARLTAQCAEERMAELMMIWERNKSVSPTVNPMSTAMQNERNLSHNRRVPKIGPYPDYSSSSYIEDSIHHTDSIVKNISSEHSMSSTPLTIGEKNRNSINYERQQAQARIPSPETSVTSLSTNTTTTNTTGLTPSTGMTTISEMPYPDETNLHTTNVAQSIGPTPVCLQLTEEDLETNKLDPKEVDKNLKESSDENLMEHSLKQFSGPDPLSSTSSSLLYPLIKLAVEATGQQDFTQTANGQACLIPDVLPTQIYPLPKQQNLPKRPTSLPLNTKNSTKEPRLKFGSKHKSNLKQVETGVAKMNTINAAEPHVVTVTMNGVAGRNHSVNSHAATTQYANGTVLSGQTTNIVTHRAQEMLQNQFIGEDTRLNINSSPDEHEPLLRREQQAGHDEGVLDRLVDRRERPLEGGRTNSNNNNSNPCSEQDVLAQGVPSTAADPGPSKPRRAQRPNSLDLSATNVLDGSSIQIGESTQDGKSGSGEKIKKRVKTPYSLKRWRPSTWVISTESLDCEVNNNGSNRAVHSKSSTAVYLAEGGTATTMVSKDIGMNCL

`COCCN[C@H]1CC[C@H](Nc2cc(-c3csc(NCC4(C#N)CCOCC4)n3)c(Cl)cn2)CC1` gave an Activity [1] of 100%, an MRT inf [2] of 6.33 h and an Activity [3] of 98%. The Activity [4] was 82%, the Activity [5] was 90% and the IC50 [6] was 292 nM. For the same compound, the Activity [7] was 100%, the Activity [8] was 89% and the Activity [9] was 66%. The Activity [10] was 84%, the Activity [11] was 96% and the Activity [12] was 80%. It also gave an Activity [13] of 88%, an Activity [14] of 79% and an Activity [15] of 100%. It also gave an Activity [16] of 100%, an Activity [17] of 100% and an Activity [18] of 64%. The Activity [19] was 97%, the Activity [20] was 75% and the Activity [21] was 100%.
